One block for each compound: values may come before it.
Tests used:
MCF7 = test: Cytotoxicity against human MCF7 cells assessed as inhibition of cell growth incubated for 72 hrs by MTT assay; format: functional, cell-based; details: MCF7, 72 h
[1] = Stability in CD-1 mouse plasma at 37.7 micromol/kg,ip administration measured after 22 hrs by LC-MS/MS analysis; format: ADME, cell-free; details: at 37.7 µmol/kg
Summary of the method: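 Female CD-1 mice (n=3) dosed i.p. at 37.7 μmol/kg (equimolar across compounds). Blood (20 μL) drawn at 0.25, 5 and 22 h and processed to plasma. Drug levels quantified by LC-MS/MS.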

[2] = Half life in human liver microsomes at 1 uM incubated for 30 mins in presence of NADPH by LC-MS/MS analysis; format: ADME, Microsome; details: 0.5 h
Summary of the method: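 Human liver microsomes (1 mg/mL final) in 100 mM phosphate buffer with or without NADPH; compound at 1 μM final, 37 °C. Samples taken at 0, 5, 10, 20, 30 min (0 and 30 min without NADPH), quenched with cold acetonitrile containing internal standards, analysed by LC-MS/MS; verapamil as control.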

[3] = Tmax in CD-1 mouse at 10 mg/kg,po administration measured upto 48 hrs by LC-MS/MS analysis; format: ADME, organism-based; details: in vivo
Summary of the method: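 Male ICR mice (n=3) dosed by oral gavage at 10 mg/kg from a 1 mg/mL solution in 20% DMSO/16% PEG/4% dextrose in PBS. Tail-vein blood (10 μL) drawn at 15 and 30 min and at 1, 2, 4, 8, 24 and 48 h. Plasma quantified by LC-MS/MS against calibration standards. Parameters from non-compartmental extravascular model.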

[4] = Toxicity in mouse assessed as body weight loss at 50 mg/kg,po administration for 4 weeks; format: organism-based; details: in vivo, 672 h
Summary of the method: (§1)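 Mice dosed orally once daily at 50 or 100 mg/kg for 4 weeks. Body weight monitored throughout.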

[5] = Cmax in CD-1 mouse at 10 mg/kg,po administration measured upto 48 hrs by LC-MS/MS analysis; format: ADME, organism-based; details: in vivo
Summary of the method: (§2)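 Oral gavage in ICR male mice (n = 3); dosing solution 1 mg/mL in 20% DMSO, 16% PEG, 4% dextrose in PBS. Tail-vein blood (10 μL) taken at 15, 30 min and 1, 2, 4, 8, 24, 48 h. Plasma quantified by LC-MS/MS against a 0.5–1000 ng/mL calibration; parameters from a non-compartmental extravascular model.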

[6] = Toxicity in mouse assessed as body weight loss at 100 mg/kg,po administration for 4 weeks; format: organism-based; details: in vivo, 672 h; summary of the method: as §1
[7] = AUC (0 to t) in CD-1 mouse at 10 mg/kg,po administration measured upto 48 hrs by LC-MS/MS analysis; format: ADME, organism-based; details: in vivo; summary of the method: as §2
[8] = Drug concentration in CD-1 mouse plasma at 37.7 micromol/kg,ip administration measured after 22 hrs by LC-MS/MS analysis; format: ADME, cell-free; details: dose 37.7 µmol/kg
Summary of the method: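 Female CD-1 mice (n = 3) dosed ip at 37.7 μmol/kg. Blood (20 μL) taken at 0.25, 5 and 22 h, processed to plasma, and drug quantified by LC-MS/MS.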

[9] = Toxicity in mouse assessed as mild stress at 100 mg/kg,po administration for 4 weeks; format: organism-based; details: in vivo, 672 h
Summary of the method: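 Mice dosed orally at up to 100 mg/kg, the highest dose tested. Observed for signs of stress.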

CYP1A2 = test: Stability in human liver microsomes assessed as CYP1A2-mediated drug metabolism incubated for 1 hr; format: ADME, Microsome; details: read-out: Drug metabolism
[10] = Cytotoxicity against CD-1 mouse Primary hepatocyte assessed as inhibition of cell growth incubated for 72 hrs by MTT assay; format: toxicity, cell-based; details: primary hepatocytes
[11] = biological target: Voltage-gated inwardly rectifying potassium channel KCNH2 (Homo sapiens, UniProt Q12809); test: Inhibition of hERG transfected in HEK293 cells by patch clamp assay; format: toxicity, cell-based
[12] = Cmax in CD-1 mouse at 1 mg/kg,iv administration measured upto 48 hrs by LC-MS/MS analysis; format: ADME, organism-based; details: in vivo
Summary of the method: (§3)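 Single intravenous bolus in ICR male mice (n = 3, 6 weeks); dosing solution 0.5 mg/mL in 20% DMSO, 16% PEG, 4% dextrose in PBS. Tail-vein blood (10 μL) taken at 2, 5, 15, 30 min and 1, 2, 4, 8, 24, 48 h. Plasma quantified by LC-MS/MS against a 0.5–1000 ng/mL calibration; parameters from non-compartmental analysis.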

[13] = biological target: Prostaglandin G/H synthase 1 (Homo sapiens, UniProt P23219); test: Inhibition of COX1 (unknown origin); format: toxicity
Summary of the method: (§4)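 Tested in a commercial off-target safety screening panel of 78 targets. Values reported as RC50, taken as IC50 except for agonist mode, where RC50 is EC50.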

[14] = AUC (0 to t) in CD-1 mouse at 1 mg/kg,iv administration measured upto 48 hrs by LC-MS/MS analysis; format: ADME, organism-based; details: in vivo; summary of the method: as §3
[15] = Half life in CD-1 mouse at 1 mg/kg,iv administration measured upto 48 hrs by LC-MS/MS analysis; format: ADME, organism-based; details: in vivo; summary of the method: as §3
[16] = Half life in CD-1 mouse at 10 mg/kg,po administration measured upto 48 hrs by LC-MS/MS analysis; format: ADME, organism-based; details: in vivo; summary of the method: as §2
hERG (KCNH2) = hERG (KCNH2) (Homo sapiens, UniProt Q12809); test: Inhibition of hERG transfected in HEK293 cells at 30 uM by patch clamp assay relative to control; format: toxicity, cell-based; details: HEK293 cells transfected with hERG
[17] = Oral bioavailability in CD-1 mouse at 10 mg/kg administration measured upto 48 hrs by LC-MS/MS analysis; format: ADME, organism-based; details: in vivo
[18] = biological target: T1, Prostaglandin G/H synthase 2 (Homo sapiens, UniProt P35354); test: Inhibition of COX2 (unknown origin); format: toxicity; summary of the method: as §4
T1 sequence (P35354 whole entry): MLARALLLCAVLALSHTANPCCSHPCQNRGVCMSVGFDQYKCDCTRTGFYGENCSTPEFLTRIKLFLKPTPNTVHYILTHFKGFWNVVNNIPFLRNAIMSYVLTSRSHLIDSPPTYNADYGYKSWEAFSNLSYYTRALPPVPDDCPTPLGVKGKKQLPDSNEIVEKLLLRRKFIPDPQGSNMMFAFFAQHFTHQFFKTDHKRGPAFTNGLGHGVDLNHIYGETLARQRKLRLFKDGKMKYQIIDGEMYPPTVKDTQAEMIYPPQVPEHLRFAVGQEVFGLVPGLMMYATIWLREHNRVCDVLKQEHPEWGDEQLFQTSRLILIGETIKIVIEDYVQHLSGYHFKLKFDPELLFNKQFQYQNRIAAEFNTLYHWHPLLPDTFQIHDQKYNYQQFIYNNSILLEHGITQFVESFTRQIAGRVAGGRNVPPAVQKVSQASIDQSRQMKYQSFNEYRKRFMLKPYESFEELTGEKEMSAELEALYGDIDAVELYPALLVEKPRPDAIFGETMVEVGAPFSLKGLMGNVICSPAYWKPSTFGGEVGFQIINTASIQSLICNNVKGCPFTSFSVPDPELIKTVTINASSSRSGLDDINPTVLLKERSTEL

[19] = Clearance in CD-1 mouse at 1 mg/kg,iv administration measured upto 48 hrs by LC-MS/MS analysis; format: ADME, organism-based; details: in vivo; summary of the method: as §3
[20] = Tmax in CD-1 mouse at 1 mg/kg,iv administration measured upto 48 hrs by LC-MS/MS analysis; format: ADME, organism-based; details: in vivo
Summary of the method: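 Male ICR mice (n=3, 6 weeks) given 1 mg/kg i.v. from a 0.5 mg/mL solution in 20% DMSO/16% PEG/4% dextrose in PBS. Tail-vein blood (10 μL) drawn at 2, 5, 15 and 30 min and at 1, 2, 4, 8, 24 and 48 h. Plasma quantified by LC-MS/MS against 0.5–1000 ng/mL calibration standards with QC samples. Parameters from non-compartmental analysis.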

[21] = Stability in human plasma incubated upto 150 mins; format: ADME, cell-free; details: 2.5 h

Sequence of Voltage-gated inwardly rectifying potassium channel KCNH2 (Q12809 whole entry): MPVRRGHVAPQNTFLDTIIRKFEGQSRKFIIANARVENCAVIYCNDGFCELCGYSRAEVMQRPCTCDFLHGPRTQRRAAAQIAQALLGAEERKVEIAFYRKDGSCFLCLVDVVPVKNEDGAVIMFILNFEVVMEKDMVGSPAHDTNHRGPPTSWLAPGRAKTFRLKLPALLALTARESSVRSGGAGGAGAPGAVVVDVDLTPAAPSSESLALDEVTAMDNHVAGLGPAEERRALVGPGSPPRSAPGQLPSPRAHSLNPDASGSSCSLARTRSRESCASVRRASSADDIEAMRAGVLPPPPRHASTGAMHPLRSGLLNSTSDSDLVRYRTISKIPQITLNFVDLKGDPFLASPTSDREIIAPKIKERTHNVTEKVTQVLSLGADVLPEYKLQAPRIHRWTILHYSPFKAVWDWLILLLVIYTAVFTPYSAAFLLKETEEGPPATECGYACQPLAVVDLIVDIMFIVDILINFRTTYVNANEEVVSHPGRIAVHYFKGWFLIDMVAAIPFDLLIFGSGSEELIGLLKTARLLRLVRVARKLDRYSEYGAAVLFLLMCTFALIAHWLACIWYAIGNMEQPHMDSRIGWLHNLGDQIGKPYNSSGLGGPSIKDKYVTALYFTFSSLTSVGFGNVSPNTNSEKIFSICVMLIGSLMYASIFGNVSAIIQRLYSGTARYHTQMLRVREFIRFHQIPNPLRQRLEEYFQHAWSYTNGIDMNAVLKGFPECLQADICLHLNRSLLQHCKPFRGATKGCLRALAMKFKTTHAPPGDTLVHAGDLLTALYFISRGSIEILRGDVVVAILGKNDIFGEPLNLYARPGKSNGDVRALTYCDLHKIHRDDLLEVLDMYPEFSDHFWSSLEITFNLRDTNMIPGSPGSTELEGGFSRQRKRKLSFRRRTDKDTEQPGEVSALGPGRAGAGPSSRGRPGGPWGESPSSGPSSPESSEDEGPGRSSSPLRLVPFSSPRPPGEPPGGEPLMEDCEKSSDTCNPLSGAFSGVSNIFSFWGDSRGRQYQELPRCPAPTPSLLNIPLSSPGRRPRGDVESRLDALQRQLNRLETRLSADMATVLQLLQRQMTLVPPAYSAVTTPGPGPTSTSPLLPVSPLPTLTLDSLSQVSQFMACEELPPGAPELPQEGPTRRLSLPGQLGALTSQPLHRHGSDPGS
Sequence of hERG (KCNH2) (Q12809 whole entry): as above
Sequence of Prostaglandin G/H synthase 1 (P23219 whole entry): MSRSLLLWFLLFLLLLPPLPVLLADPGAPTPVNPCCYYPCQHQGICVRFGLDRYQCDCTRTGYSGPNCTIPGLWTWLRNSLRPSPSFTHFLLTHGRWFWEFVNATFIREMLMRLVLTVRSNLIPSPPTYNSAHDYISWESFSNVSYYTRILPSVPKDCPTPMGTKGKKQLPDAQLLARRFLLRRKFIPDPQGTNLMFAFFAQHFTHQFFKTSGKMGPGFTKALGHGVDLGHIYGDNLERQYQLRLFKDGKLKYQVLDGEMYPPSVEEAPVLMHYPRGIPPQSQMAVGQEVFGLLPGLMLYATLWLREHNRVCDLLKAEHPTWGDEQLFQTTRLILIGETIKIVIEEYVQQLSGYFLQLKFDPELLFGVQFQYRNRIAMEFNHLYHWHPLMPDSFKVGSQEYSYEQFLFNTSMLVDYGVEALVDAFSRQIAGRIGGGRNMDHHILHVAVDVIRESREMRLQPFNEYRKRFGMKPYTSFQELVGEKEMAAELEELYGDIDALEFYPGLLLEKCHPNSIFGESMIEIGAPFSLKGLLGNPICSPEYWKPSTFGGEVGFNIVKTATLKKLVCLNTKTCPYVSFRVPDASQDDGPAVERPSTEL

Compound: C/C(=N\N=c1/[nH]c2cc(F)c(F)cc2n1C)c1ccc(-c2nnn[nH]2)cn1
IC50 (MCF7): > 1000 nM

Compound: C/C(=N\Oc1nc2ccccc2n1C)c1ccccn1
IC50 (MCF7): > 1000 nM

Compound: C/C(=N\N=c1/[nH]c2cc(F)c(F)cc2n1C)c1cccs1
IC50 (MCF7): > 1000 nM

Compound: C/C(=N\N=c1/[nH]c2cc(F)c(F)cc2n1C)c1cocn1
IC50 (MCF7): > 1000 nM

Stability [1]: Stable | t1/2 [2]: 4.93 min
Compound: C/C(=N\Nc1nc2ccccc2n1C)c1ccc(F)cn1
IC50 (MCF7): 5.4 nM

Compound: Cn1c(N2N=C(c3ccccn3)CC2=O)nc2ccccc21
IC50 (MCF7): > 1000 nM

Compound: C/C(=N\N=c1/[nH]c2cc(F)c(F)cc2n1C)c1ccc(C(=O)O)cn1
IC50 (MCF7): > 1000 nM

Compound: C/C(=N\N=c1/[nH]c2cc(F)c(F)cc2n1C)c1ccncc1
IC50 (MCF7): > 1000 nM

Compound: C/C(=N\N=c1/[nH]c2cc(F)c(F)cc2n1C)c1ccc(OCCCN2CCOCC2)cn1
IC50 (MCF7): 30.5 nM

Compound: C/C(=N\N=c1/[nH]c2cc(F)c(F)cc2n1C)c1ccc(-c2cnn(C)c2)cn1
IC50 (MCF7): 6.7 nM

Compound: C/C(=N\N=c1/[nH]c2cc(F)c(F)cc2n1C)c1ccc(C(=O)N2CCOCC2)cn1
IC50 (MCF7): 44.7 nM

Compound: C/C(=N\N=c1/[nH]c2cc(F)c(F)cc2n1C)c1cn(C)cn1
IC50 (MCF7): > 1000 nM

Compound: C/C(=N\N=c1/[nH]c2cc(F)c(F)cc2n1C)c1ccccc1
IC50 (MCF7): > 1000 nM

Compound: Cn1c(NNC(=O)c2ccccn2)nc2ccccc21
IC50 (MCF7): 494 nM

Compound: C/C(=N\N=c1/[nH]c2cc(Cl)c(Cl)cc2n1C)c1ccc(F)cn1
IC50 (MCF7): 18 nM

Stability [1]: Stable | t1/2 [2]: 5.76 min
Compound: C/C(=N\Nc1nc2cc(F)ccc2n1C)c1ccc(F)cn1
IC50 (MCF7): 2.5 nM

Tmax [3]: 15 min | Cmax [5]: 89 ng/mL | AUCt [7]: 477 ng·h/mL | concentration at 22 h [8]: 117 nM | metabolised at 1 h (CYP1A2): 98% | Stability [1]: Stable | Cmax [12]: 552 ng/mL | AUCt [14]: 87.6 ng·h/mL | t1/2 [15]: 3.25 h | t1/2 [16]: 9.09 h | F [17]: 54.4% | clearance [19]: 176 mL/min/kg | t1/2 [2]: 3.71 min | Tmax [20]: 1.98 min | Stability [21]: Stable
Compound: C/C(=N\Nc1nc2cc(F)c(F)cc2n1C)c1ncccn1
Activity [4]: Non-Toxic | Activity [6]: Non-Toxic | Activity [9]: Non-Toxic | IC50 at 72 h [10]: > 1000 nM | IC50 [11]: > 30 µM | IC50 [13]: 2900 nM | inhibition at 30 µM (hERG (KCNH2)): < 50% | IC50 [18]: 2400 nM

Compound: C/C(=N\N=c1n(C)c2ccccc2n1C)c1ccc(F)cn1
IC50 (MCF7): > 1000 nM

Compound: C/C(=N\N=c1/[nH]c2cc(F)c(F)cc2n1C)c1cccnc1
IC50 (MCF7): > 1000 nM

Compound: C/C(=N\N=c1/sc2ccccc2n1C)c1ccc(F)cn1
IC50 (MCF7): > 1000 nM

Compound: C/C(=N\N=c1/[nH]c2cc(F)c(F)cc2n1C)c1ccc(OCCCS(C)(=O)=O)cn1
IC50 (MCF7): 249 nM

Compound: C/C(=N\N=c1/[nH]c2cc(F)c(F)cc2n1C)c1ccccn1
IC50 (MCF7): 6.3 nM

Compound: C/C(=N\N=c1/[nH]c2cc(F)c(F)cc2n1C)c1ccncn1
IC50 (MCF7): 10.7 nM

t1/2 [2]: 3 min
Compound: C/C(=N\Nc1nc2ccccc2n1C)c1ccccn1
IC50 (MCF7): 22 nM

Compound: COC(=O)c1ccc(/C(C)=N/N=c2\[nH]c3cc(F)c(F)cc3n2C)nc1
IC50 (MCF7): 2.9 nM

Compound: C/C(=N\N=c1/[nH]c2cc(F)c(F)cc2n1C)c1ccc(C(N)=O)cn1
IC50 (MCF7): 2.7 nM

Reference: ChEMBL document CHEMBL5543124, “Lead Compound Development of SRC-3 Inhibitors with Improved Pharmacokinetic Properties and Anticancer Efficacy” (J Med Chem, 2024)
